{"data": "Experimental data pooled from the literature", "target": "Protein kinase C theta type (PRKCQ, Homo sapiens, UniProt Q04759)", "note": "Protocols differ between the studies behind these lines."}
{"Compound": "O=C(NCCCC1CCCCC1)c1ccc(CNC(=O)c2cnn(-c3ccccc3)c2C(F)(F)F)cc1", "test": "cell-free assay, competition with immobilised ligand", "setting": "0.1 µM", "quantity": "remaining binding", "result": "100%"}
{"Compound": "COc1cc2ncnc(Nc3ccc(Oc4ccccc4)cc3C)c2cc1OC", "test": "enzyme activity, inhibitor", "setting": "1 µM", "quantity": "inhibition", "result": "2%"}
{"Compound": "CN(C)C1CCN(CC#Cc2nn(C3CCCC3)c3nc(NCc4ccccc4)ncc23)C1 (stereo not shown)", "test": "enzyme activity, inhibitor, FRET", "setting": "0.1 µM", "quantity": "inhibition", "result": "-1%"}
{"Compound": "CC(C)(C)c1nc(-c2cccc(NS(=O)(=O)c3c(F)cccc3F)c2F)c(-c2ccnc(N)n2)s1", "test": "enzyme activity, inhibitor, radiometric", "setting": "1 µM", "quantity": "remaining activity", "result": "120%"}
{"Compound": "Nc1nc(Nc2ccc(S(N)(=O)=O)cc2)nn1C(=O)c1c(F)cccc1F", "test": "cell-free assay", "setting": "0.5 µM", "quantity": "remaining signal", "result": "114%"}
{"Compound": "Cn1nc(C(F)(F)F)cc1-c1cnc(N2CCc3cc(S(=O)(=O)Nc4c(F)cc(Cl)cc4F)cc(N4CCCC4=O)c32)nc1", "test": "cell-free assay, competition with immobilised ligand", "setting": "1 µM", "quantity": "remaining binding", "result": "100%"}
{"Compound": "Cc1sc(C(=O)NC2COC2)cc1-n1cc(NC(=O)Nc2c(F)cccc2Cl)cn1", "test": "enzyme activity, inhibitor", "setting": "10 µM", "quantity": "remaining activity", "result": "96.9%"}
{"Compound": "Cc1cc(NC(=O)c2cccc3cc(-c4cccc5[nH]nc(N)c45)ccc23)ccc1F", "test": "enzyme activity, inhibitor", "setting": "0.1 µM", "quantity": "activity vs control", "result": "93%"}
{"Compound": "CC(=O)Nc1c(C(C)=O)c(=O)n(C)c2nc(-c3ccc(Cl)cc3Cl)c(-c3ccc(Cl)cc3)cc12", "test": "cell-free assay, competition with immobilised ligand", "setting": "1 µM", "quantity": "remaining binding", "result": "100%"}
{"Compound": "CCN(CC)CCNC(=O)c1c(C)[nH]c(/C=C2\\C(=O)Nc3ccc(F)cc32)c1C", "test": "enzyme activity, inhibitor", "setting": "10 µM", "quantity": "inhibition", "result": "11%"}
{"Compound": "Cc1ccc(C(=O)Nc2ccc(CN3CCN(C)CC3)c(C(F)(F)F)c2)cc1C#Cc1cnc2cccnn12", "test": "enzyme activity", "setting": "23.5 nM", "quantity": "remaining activity", "result": "96%"}
{"Compound": "CCCS(=O)(=O)Nc1ccc(F)c(C(=O)c2c[nH]c3ncc(-c4ccc(Cl)cc4)cc23)c1F", "test": "enzyme activity, inhibitor", "setting": "1 µM", "quantity": "inhibition", "result": "< 10%"}
{"Compound": "CCN(CC)c1ccc(C2=NNC(=O)CC2C)cc1[N+](=O)[O-] (stereo not shown)", "test": "enzyme activity, inhibitor", "setting": "10 µM", "quantity": "remaining activity", "result": "98%"}
{"Compound": "CCOc1cc(-c2nncn2C)ccc1Nc1ncc2cc(C)nc(NCC(C)(C)C)c2n1", "test": "enzyme activity, inhibitor, FRET", "setting": "1 µM", "quantity": "inhibition", "result": "< 15%"}
{"Compound": "CC1=C(C#N)[C@@H](c2ccc3[nH]nc(C)c3c2)C(C#N)=C(c2ccc(Cl)cc2)N1", "test": "cell-free assay, competition with immobilised ligand", "setting": "1 µM", "quantity": "remaining binding", "result": "100%"}
{"Compound": "Cn1cnc(Br)c1C1=CN(c2ncnc3[nH]cnc23)CCS1", "test": "enzyme activity, inhibitor, radiometric", "setting": "50 nM", "quantity": "inhibition", "result": "64.1%"}
{"Compound": "Cc1ccc(C(=O)NCc2ccsc2)cc1C#Cc1cn(C(C)C)c2ncnc(N)c12", "test": "enzyme activity, inhibitor", "setting": "1 µM", "quantity": "activity vs control", "result": "105%"}
{"Compound": "CCCOc1ccc(OC)c(F)c1C(=O)c1ccc(C(=O)N[C@@H]2CNC[C@H]2NC(=O)c2ccc3[nH]ncc3c2)cc1", "test": "enzyme activity, inhibitor", "setting": "10 µM", "quantity": "remaining activity", "result": "22%"}
{"Compound": "CNCc1ccc(-c2cc(-c3nc(-c4ccc(S(=O)(=O)C(C)C)cc4)cnc3N)on2)cc1", "test": "enzyme activity, inhibitor", "setting": "0.4 µM", "quantity": "inhibition", "result": "0%"}
{"Compound": "CC/C(=N\\NC(=O)NCc1cccc(O)c1)c1ccc(O)c(C)c1O", "test": "enzyme activity, inhibitor", "setting": "0.1 µM", "quantity": "inhibition", "result": "12.2%"}
{"Compound": "COc1cccc(CNC(=O)c2nc3scc(COCc4ccc(C(=O)O)cc4)c3c(=O)[nH]2)c1", "test": "cell-free assay, competition with immobilised ligand", "setting": "1 µM", "quantity": "remaining binding", "result": "100%"}
{"Compound": "CC(C)(O)[C@H]1CC[C@H](Nc2ccc3ncc(-c4cccc(C(F)(F)F)c4)n3n2)CC1", "test": "enzyme activity, inhibitor", "setting": "1 µM", "quantity": "remaining activity", "result": "86.1%"}
{"Compound": "O=C1NC(=O)c2cc(Nc3ccc(F)cc3)c(Nc3ccc(F)cc3)cc21", "test": "cell-free assay", "setting": "0.5 µM", "quantity": "remaining signal", "result": "98.7%"}
{"Compound": "O=C(Nc1cnn(-c2csc(C(=O)NC3COC3)c2)c1)Nc1ccccc1Cl", "test": "enzyme activity, inhibitor", "setting": "5 µM", "quantity": "remaining activity", "result": "114%"}
{"Compound": "O=C1Nc2ccc(Cl)cc2C1=Cc1cc(Cl)c(O)c(Cl)c1", "test": "cell-free assay", "setting": "0.5 µM", "quantity": "remaining signal", "result": "105%"}
{"Compound": "CCC(=O)N[C@@H]1CC[C@H](C(=O)N(C)c2ccc(-c3nc4ccccc4o3)cc2)C1", "test": "cell-free assay, competition with immobilised ligand", "setting": "1 µM", "quantity": "remaining binding", "result": "76%"}
{"Compound": "CS(=O)(=O)CCNCc1ccc(-c2ccc3ncnc(Nc4ccc(OCc5cccc(F)c5)c(Cl)c4)c3c2)o1", "test": "cell-free assay", "setting": "0.5 µM", "quantity": "remaining signal", "result": "72.4%"}
{"Compound": "CNCc1ccccc1-c1csc([C@H](C)Nc2nc(C)nc3cc(OC)c(OC)cc23)c1", "test": "cell-free assay, competition with immobilised ligand", "setting": "1 µM", "quantity": "remaining binding", "result": "100%"}
{"Compound": "CNC(=O)c1cc(Oc2ccc(NC(=O)Nc3ccc(Cl)c(C(F)(F)F)c3)cc2)ccn1", "test": "enzyme activity, inhibitor", "setting": "0.3 µM", "quantity": "inhibition", "result": "3%"}
{"Compound": "CC(=O)N1CCC(c2ccc(C(=O)NC(=N)N)cc2C(F)(F)F)CC1", "test": "cell-free assay, competition with immobilised ligand", "setting": "1 µM", "quantity": "remaining binding", "result": "91%"}
{"Compound": "C=CC(=O)Nc1cc(Nc2nccc(Nc3cc(Cl)c(F)cc3C(C)(C)O)n2)c(OC)cc1N1CC[C@@H](N(C)C)C1", "test": "enzyme activity, inhibitor", "setting": "1 µM", "quantity": "inhibition", "result": "17%"}
